Source: ChEMBL document CHEMBL4811253, “Flavonoid-triazolyl hybrids as potential anti-hepatitis C virus agents: Synthesis and biological evaluation” (Eur J Med Chem, 2021)
Activity calls are given as the source filed them. The calls are words filed in the database; no cut-off is given here.

Key:
Huh-7 = test: Cytotoxicity against human Huh7 cells assessed as reduction in cell viability at 100 ug/ml incubated for 72 hrs by XTT assay; format: cell-based; details: huh-7, 72 h, dose 100 µg/ml
Summary of the method: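 Huh7 cells (1 × 10⁴/well) seeded overnight, exposed to compound at 100 µg/mL for 72 h; viability by XTT (Cell Proliferation Kit II) per the kit instructions. Cells grown in DMEM with 10% FBS, 37 °C, 5% CO₂.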

Hepatitis C virus [1] = test: Antiviral activity against HCV JFH-1 in Huh7 cells infected with supernatant from 72 hrs at 100 ug/ml compound treated Huh7 cells with HCV JFH-1 infection assessed as inhibition of HCV progeny virus production by measuring viral RNA level measured after 48 hrs post re-infection by RT-PCR analysis; format: functional, organism-based; details: Hepacivirus hominis, Huh-7, dose 100.0 µg/ml, time 120.0 hrs
Summary of the method: (§1)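 Huh7 cells (1 × 10⁴/well, overnight) infected with HCV at MOI 0.1 for 6 h, virus washed out, then compound for 72 h (single 100 µg/mL screen; or 1, 3, 10, 30 µM dose series). Supernatant used to reinfect fresh Huh7 cells; 48 h later total RNA column-extracted and HCV RNA quantified by real-time RT-PCR. IFNa 10 U/mL as reference.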

Hepatitis C virus [2] = test: Antiviral activity against HCV JFH-1 in Huh7 cells assessed as reduction in NS3 protein expression by Western blotting analysis; format: functional, organism-based; details: Hepacivirus hominis, Huh-7, dose 1-100 µM
Summary of the method: (§2)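 Huh7 cells treated with compound at 1, 10 and 100 µM (concentrations as stated in text). Lysates in RIPA buffer, heated with Laemmli buffer at 95 °C for 10 min. Western blot probed with anti-NS3 (1/1000), anti-Core (1/3000) and anti-GAPDH (1/1000), HRP secondary antibodies, chemiluminescence detection.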

Hepatitis C virus [3] = test: Antiviral activity against HCV JFH-1 in Huh7 cells assessed as reduction in HCV core protein expression by Western blotting analysis; format: functional, organism-based; details: Hepacivirus hominis, Huh-7, dose 1-100 µM; summary of the method: as §2
Hepatitis C virus [4] = test: Antiviral activity against HCV JFH-1 infected in Huh7 cells overexpressing mCherry-NLS-IPS protein at 100 ug/ml pre-infected with virus for 6 hrs followed by compound addition for 72 hrs by fluorescence assay; format: functional, organism-based; details: Hepacivirus hominis, Huh-7, dose 100.0 µg/ml
Summary of the method: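 Huh7 cells carrying mCherry-NLS-IPS were made by transducing them with a recombinant virus from 293T cells (VSV-G, Pol and mCherry-NLS-IPS1 plasmids). These cells were seeded at 5×10⁴ per well overnight in DMEM with 10% FBS at 37 °C and 5% CO₂, then infected with HCV JFH1 (MOI 1) for 6 h. After washing they were cultured with compound for 72 h, with sofosbuvir as positive control. The readout was microscopic imaging of red fluorescence shifting from cytoplasm to nucleus after NS3/4A cleavage.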

Hepatitis C virus [5] = test: Antiviral activity against HCV JFH-1 in Huh7 cells infected with supernatant from 3 days compound treated Huh7 cells with HCV JFH-1 infection assessed as reduction in HCV production by measuring viral RNA level measured after 48 hrs post re-infection by RT-PCR analysis; format: functional, organism-based; details: for Activity: Hepacivirus hominis, Huh-7, time 3.0 day; for IC50: JFH-1, Huh-7; summary of the method: as §1
Hepatitis C virus [6] = test: Antiviral activity against HCV pseudo-particle infected in human Huh-7 cells assessed as inhibition of viral entry at 10 uM incubated for 24 hrs prior to infection and measured after 48 hrs post infection by bright Glo-luciferase reporter gene assay; format: functional, Hepacivirus hominis, JFH-1; parameters: scale not given: the % may be the effect or the level left
Summary of the method: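 Huh-7 cells (5 × 10³/well) pretreated with compound for 24 h, then infected with HCV pseudoparticles. Virus and compound washed out after 6 h of infection. Luciferase read with Bright-Glo reagent 48 h later.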

Hepatitis C virus [7] = test: Antiviral activity against HCV JFH-1 infected in Huh7 cells assessed as inhibition of HCV replication at 10 uM after 72 hrs by luciferase reporter gene assay; format: functional, organism-based; details: Hepacivirus hominis, Huh-7
Summary of the method: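 Huh7 cells transfected with subgenomic JFH1 replicon carrying luciferase (SGR-Luc-JFH1), then treated with compound; luciferase activity in cell extracts read after 72 h.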

Hepatitis C virus [8] = test: Antiviral activity against wild-type HCV infected in human Huh-7 cells assessed as inhibition of viral entry at 10 uM incubated for 24 hrs prior to infection and measured after 48 hrs post infection by RT-PCR; details: Hepacivirus hominis, JFH-1
Hepatitis C virus [9] = test: Antiviral activity against HCV JFH-1 in Huh7 cells infected with supernatant from 3 days at 30 uM of compound treated Huh7 cells with HCV JFH-1 infection assessed as reduction in HCV production by measuring viral RNA level measured after 48 hrs post re-infection by RT-PCR analysis; format: functional, organism-based; details: Hepacivirus hominis, Huh-7, time 120.0 hrs; summary of the method: as §1

With `CC1(C)C=Cc2cc(C3CC(=O)c4ccc(OCc5cn(Cc6ccc(Br)cc6)nn5)cc4O3)ccc2O1` (stereo not drawn) the Activity (Huh-7) was “Non-Toxic”, the Activity (Hepatitis C virus [1]) was “Active” and the Activity (Hepatitis C virus [2]) was “Dose-Dependent Effect”. The Activity (Hepatitis C virus [3]) was “Dose-Dependent Effect” and the Activity (Hepatitis C virus [4]) was “Active”.
With `CC1(C)C=Cc2cc(C3CC(=O)c4ccc(OCc5cn(Cc6ccc(F)cc6)nn5)cc4O3)ccc2O1` (stereo not drawn) the Activity (Huh-7) was “Non-Toxic”, the Activity (Hepatitis C virus [1]) was “Active” and the Activity (Hepatitis C virus [2]) was “Dose-Dependent Effect”. The Activity (Hepatitis C virus [3]) was “Dose-Dependent Effect”, the Activity (Hepatitis C virus [5]) was “Dose-Dependent Effect” and the IC50 (Hepatitis C virus [5]) was 9 µM. The Activity (Hepatitis C virus [4]) was “Active”, the Activity (Hepatitis C virus [6]) was 52% and the Activity (Hepatitis C virus [7]) was “inactive”. The Activity (Hepatitis C virus [8]) was “Active” and the Activity (Hepatitis C virus [9]) was “Active”.
`CC1(C)C=Cc2cc(C3CC(=O)c4ccc(OCc5cn(Cc6ccccc6F)nn5)cc4O3)ccc2O1` (stereo not drawn) was tested, and the Activity (Huh-7) was “Non-Toxic”.
In the case of `CCCCCCn1cc(COc2ccc3c(c2)OC(c2ccc4c(c2)C=CC(C)(C)O4)CC3=O)nn1` (stereo not drawn), the Activity (Huh-7) is reported as “Non-Toxic”, the Activity (Hepatitis C virus [1]) is reported as “Active” and the Activity (Hepatitis C virus [4]) is reported as “Active”.
With `Cn1cc(COc2ccc3c(c2)OC(c2ccc4c(c2)C=CC(C)(C)O4)CC3=O)nn1` (stereo not drawn) the Activity (Huh-7) was “Non-Toxic”.
In the case of `Cc1ccc(Cn2cc(COc3ccc4c(c3)OC(c3ccc5c(c3)C=CC(C)(C)O5)CC4=O)nn2)cc1` (stereo not drawn), the Activity (Huh-7) is reported as “Non-Toxic”.
For `CCn1cc(COc2ccc3c(c2)OC(c2ccc4c(c2)C=CC(C)(C)O4)CC3=O)nn1` (stereo not drawn), the Activity (Huh-7) was “Non-Toxic”.
With `CC1(C)C=Cc2cc(C3CC(=O)c4ccc(OCc5cn(Cc6ccc([N+](=O)[O-])cc6)nn5)cc4O3)ccc2O1` (stereo not drawn) the Activity (Huh-7) was “Non-Toxic”.
`CC1(C)C=Cc2cc(C3CC(=O)c4ccc(OCc5cn(Cc6ccncc6)nn5)cc4O3)ccc2O1` (stereo not drawn) was tested, and the Activity (Huh-7) was “Toxic”.
For `CC1(C)C=Cc2cc(C3CC(=O)c4ccc(OCc5cn(Cc6ccc(C(F)(F)F)cc6)nn5)cc4O3)ccc2O1` (stereo not drawn), the Activity (Huh-7) was “Non-Toxic”.
With `COc1cc(Cn2cc(COc3ccc4c(c3)OC(c3ccc5c(c3)C=CC(C)(C)O5)CC4=O)nn2)cc(OC)c1` (stereo not drawn) the Activity (Huh-7) was “Non-Toxic”.
With `CC1(C)C=Cc2cc(C3CC(=O)c4ccc(OCc5cn(Cc6ccccc6)nn5)cc4O3)ccc2O1` (stereo not drawn) the Activity (Huh-7) was “Toxic”.
With `CC1(C)C=Cc2cc(C3CC(=O)c4ccc(O)cc4O3)ccc2O1` (stereo not drawn) the Activity (Huh-7) was “Non-Toxic”.
`CC1(C)C=Cc2cc(C3CC(=O)c4ccc(OCc5cn(Cc6cccc(F)c6)nn5)cc4O3)ccc2O1` (stereo not drawn) was tested, and the Activity (Huh-7) was “Non-Toxic”.
With `CC1(C)C=Cc2cc(C3CC(=O)c4ccc(OCc5cn(Cc6cc(Cl)cc(Cl)c6)nn5)cc4O3)ccc2O1` (stereo not drawn) the Activity (Huh-7) was “Non-Toxic”.
In the case of `CCCCCCCCCn1cc(COc2ccc3c(c2)OC(c2ccc4c(c2)C=CC(C)(C)O4)CC3=O)nn1` (stereo not drawn), the Activity (Huh-7) is reported as “Non-Toxic”.
For `CC1(C)C=Cc2cc(C3CC(=O)c4ccc(OCc5cn(Cc6ccccc6Cl)nn5)cc4O3)ccc2O1` (stereo not drawn), the Activity (Huh-7) was “Non-Toxic”, the Activity (Hepatitis C virus [1]) was “Active” and the Activity (Hepatitis C virus [2]) was “Dose-Dependent Effect”. For the same compound, the Activity (Hepatitis C virus [3]) was “Dose-Dependent Effect”, the Activity (Hepatitis C virus [5]) was “Dose-Dependent Effect” and the IC50 (Hepatitis C virus [5]) was 5.29 µM. The Activity (Hepatitis C virus [4]) was “Active”, the Activity (Hepatitis C virus [6]) was 34% and the Activity (Hepatitis C virus [7]) was “inactive”. For the same compound, the Activity (Hepatitis C virus [8]) was “Active” and the Activity (Hepatitis C virus [9]) was “Active”.
In the case of `CCCCCn1cc(COc2ccc3c(c2)OC(c2ccc4c(c2)C=CC(C)(C)O4)CC3=O)nn1` (stereo not drawn), the Activity (Huh-7) is reported as “Non-Toxic”, the Activity (Hepatitis C virus [1]) is reported as “Active” and the Activity (Hepatitis C virus [4]) is reported as “Active”.
In the case of `COc1cccc(Cn2cc(COc3ccc4c(c3)OC(c3ccc5c(c3)C=CC(C)(C)O5)CC4=O)nn2)c1` (stereo not drawn), the Activity (Huh-7) is reported as “Non-Toxic”.
`CCCCn1cc(COc2ccc3c(c2)OC(c2ccc4c(c2)C=CC(C)(C)O4)CC3=O)nn1` (stereo not drawn) was tested, and the Activity (Huh-7) was “Non-Toxic”.
